According to ChEMBL document CHEMBL1124242, “Renin inhibitors. Dipeptide analogues of angiotensinogen utilizing a dihydroxyethylene transition-state mimic at the scissile bond to impart greater inhibitory potency” (J Med Chem, 1988):
Where a SMILES comes first, the peptide text is derived from it. [ ]: non-standard residue; d: D form. The star is where a group is joined. 1Nal = N[C@@H](Cc1cccc2ccccc12)C(=O)O; Cha = N[C@@H](CC1CCCCC1)C(=O)O; Leu(ol) = CC(C)C[C@H](N)CO; Cbz = O=C(OCc1ccccc1)*; Boc = CC(C)(C)OC(=O)*

Assays:
Renin (Homo sapiens) [1] = biological target: T1, Renin (Homo sapiens) (UniProt P00797); experiment: (§1) In vitro inhibitory activity against renin at 10e-6 (M)
T1 sequence (whole entry): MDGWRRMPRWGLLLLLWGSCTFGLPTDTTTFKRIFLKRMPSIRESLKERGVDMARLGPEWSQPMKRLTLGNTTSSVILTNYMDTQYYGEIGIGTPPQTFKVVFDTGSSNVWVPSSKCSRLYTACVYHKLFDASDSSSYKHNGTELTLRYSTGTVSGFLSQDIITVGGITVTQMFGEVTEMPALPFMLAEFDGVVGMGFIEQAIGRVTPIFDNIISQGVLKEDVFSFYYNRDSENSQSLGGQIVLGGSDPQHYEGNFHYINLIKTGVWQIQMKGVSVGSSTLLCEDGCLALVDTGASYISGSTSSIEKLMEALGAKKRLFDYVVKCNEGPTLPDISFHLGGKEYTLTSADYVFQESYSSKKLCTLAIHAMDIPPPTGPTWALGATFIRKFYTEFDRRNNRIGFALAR

Renin [2] = biological target: T2, Renin (Homo sapiens, UniProt P00797); experiment: as §1
T2 sequence (P00797 whole entry): T1 sequence (whole entry)

Cathepsin D (Bos taurus) = biological target: T3, Cathepsin D (Bos taurus) (UniProt P80209); experiment: In vitro Inhibitory activity against Bovine cathepsin D 10e-5 (M); settings: concentration not given here
T3 sequence (whole entry): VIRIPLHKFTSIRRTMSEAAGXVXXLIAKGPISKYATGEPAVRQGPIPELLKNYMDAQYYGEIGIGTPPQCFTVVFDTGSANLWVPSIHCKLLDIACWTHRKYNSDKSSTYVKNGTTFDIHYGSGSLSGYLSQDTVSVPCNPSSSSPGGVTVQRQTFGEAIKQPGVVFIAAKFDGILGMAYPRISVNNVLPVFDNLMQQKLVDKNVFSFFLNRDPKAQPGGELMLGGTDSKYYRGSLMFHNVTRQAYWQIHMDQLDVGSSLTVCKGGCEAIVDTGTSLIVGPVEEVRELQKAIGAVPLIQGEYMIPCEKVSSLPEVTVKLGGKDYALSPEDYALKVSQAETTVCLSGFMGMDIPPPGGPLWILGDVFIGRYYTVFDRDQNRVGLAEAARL
Method in brief: (§2)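 Assayed against purified porcine pepsin or bovine cathepsin D by a method described previously. Results given as percent inhibition at 10^-5 M.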

[3] = biological target: T4, Gastricsin (Homo sapiens) (UniProt P20142); experiment: In vitro Inhibitory activity against human Gastricsin at 10e-5 (M)
T4 sequence (whole entry): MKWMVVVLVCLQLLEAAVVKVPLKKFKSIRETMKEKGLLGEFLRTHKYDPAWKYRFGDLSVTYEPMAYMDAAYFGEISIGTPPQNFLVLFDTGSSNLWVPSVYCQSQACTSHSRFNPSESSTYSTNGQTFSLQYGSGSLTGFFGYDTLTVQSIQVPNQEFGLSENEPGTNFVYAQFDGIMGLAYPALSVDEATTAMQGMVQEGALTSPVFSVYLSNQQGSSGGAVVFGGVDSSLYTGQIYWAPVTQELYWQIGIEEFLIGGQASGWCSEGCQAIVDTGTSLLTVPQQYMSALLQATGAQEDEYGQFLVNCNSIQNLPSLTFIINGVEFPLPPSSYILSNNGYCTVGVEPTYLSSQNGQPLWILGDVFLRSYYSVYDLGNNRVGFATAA
Method in brief: (§3)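 Human gastricsin and pepsin isolated from gastric juice by IRC-50 ion exchange with pH elution. Hemoglobin substrate; gastricsin run at pH 3.1, pepsin at pH 2.0. After trichloroacetic acid precipitation, supernatant absorbance read at 280 nm. Results given as percent inhibition at 10^-5 M.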

Pepsin A (Homo sapiens) = Pepsin A (Homo sapiens) (UniProt P0DJD9); experiment: In vitro inhibitory activity against Human pepsin at 10e-5 M; method in brief: as §3
Pepsin A (Homo sapiens), sequence (P0DJD9 63-388 limits assumed): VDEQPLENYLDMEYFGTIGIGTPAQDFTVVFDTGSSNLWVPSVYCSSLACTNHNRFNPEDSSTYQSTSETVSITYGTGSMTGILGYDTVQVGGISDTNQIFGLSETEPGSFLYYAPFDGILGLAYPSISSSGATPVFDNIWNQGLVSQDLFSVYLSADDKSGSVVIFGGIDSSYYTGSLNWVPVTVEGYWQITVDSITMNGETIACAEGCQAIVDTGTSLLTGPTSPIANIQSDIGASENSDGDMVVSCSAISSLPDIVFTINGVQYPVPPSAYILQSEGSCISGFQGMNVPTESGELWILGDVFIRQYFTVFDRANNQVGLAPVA

Renin (Homo sapiens) [4] = biological target: T1, Renin (Homo sapiens); experiment: In vitro Inhibitory activity against Renin at 10e-9 (M)
Method in brief: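 Purified human renin, procedure as reported earlier. Results given as percent inhibition at 10^-9 M.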

Renin [5] = biological target: T2, Renin; experiment: In vitro inhibitory activity was tested against purified human renal renin
Pepsin A (Sus scrofa) = Pepsin A (Sus scrofa) (UniProt P00791); experiment: In vitro Inhibitory activity against porcine Pepsin at 10e-5 (M); method in brief: as §2
Pepsin A (Sus scrofa), sequence (P00791 60-385 limits assumed): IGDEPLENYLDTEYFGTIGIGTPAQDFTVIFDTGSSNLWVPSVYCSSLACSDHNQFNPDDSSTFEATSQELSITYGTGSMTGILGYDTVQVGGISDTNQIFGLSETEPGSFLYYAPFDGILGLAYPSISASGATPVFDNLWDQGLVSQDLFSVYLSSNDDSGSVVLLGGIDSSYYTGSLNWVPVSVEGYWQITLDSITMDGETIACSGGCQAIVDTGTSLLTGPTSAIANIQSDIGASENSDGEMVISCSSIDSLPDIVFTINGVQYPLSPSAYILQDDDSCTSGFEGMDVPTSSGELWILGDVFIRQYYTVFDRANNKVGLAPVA

Renin [6] = biological target: T2, Renin; experiment: In vitro inhibitory activity against renin at 10e-8(M)
Renin (Homo sapiens) [7] = biological target: T1, Renin (Homo sapiens); experiment: In vitro inhibitory activity against renin at 10e-5 M
Renin [8] = biological target: T2, Renin; experiment: In vitro inhibitory activity against renin at 10e-5 (M)

How did the inhibition (Renin (Homo sapiens) [1]) turn out when `CC(C)C[C@@H](CO)NC(=O)[C@H](Cc1c[nH]cn1)NC(=O)[C@H](Cc1cccc2ccccc12)NC(=O)OCc1ccccc1` (Cbz-[1Nal]-His-[Leu(ol)]) was run?
The inhibition was 61%.

And the IC50 (Renin [2])?
The IC50 was 3600 nM.

Which inhibition (Cathepsin D (Bos taurus)) does the source give for `CC(C)C[C@H](NC(=O)OC(C)(C)C)C(=O)N[C@@H](CC(C)C)C(=O)N[C@@H](CC1CCCCC1)[C@@H](O)[C@@H](O)CC(C)C` here?
Its inhibition is 81%.

And the inhibition [3]?
The inhibition was 0%.

What about the inhibition (Pepsin A (Homo sapiens)) of the same compound?
The inhibition was 25%.

And the inhibition (Renin (Homo sapiens) [4])?
The inhibition was 23%.

And the IC50 (Renin [5])?
Its IC50 is 2.5 nM.

What about the inhibition (Pepsin A (Sus scrofa)) of the same compound?
Its inhibition is 63%.

Which IC50 (Renin [6]) does the source give for `CC(C)C[C@@H](C=O)NC(=O)[C@H](Cc1c[nH]cn1)NC(=O)[C@H](Cc1cccc2ccccc12)NC(=O)OCc1ccccc1` (Cbz-[1Nal]-His-Leu-aldehyde) here?
The IC50 was 80 nM.

Which inhibition (Renin (Homo sapiens) [7]) does the source give for `C[C@H](NC(=O)[C@H](Cc1ccccc1)NC(=O)OC(C)(C)C)C(=O)N[C@H](C=O)CC1CCCCC1` (Boc-Phe-Ala-[Cha]-aldehyde) here?
Its inhibition is 93%.

What about the IC50 (Renin [8]) of the same compound?
The IC50 was 450 nM.
